Laboratory results: ChEMBL document CHEMBL1144466, “Mutant prevention concentrations of fluoroquinolones for Enterobacteriaceae expressing the plasmid-carried quinolone resistance determinant qnrA1” (2007)
Converted amounts (≈) assume the structure as drawn.

Experiments:
Klebsiella pneumoniae [1] = experiment: Antimicrobial activity against Klebsiella pneumoniae C2/pMG252 GyrA Ser83Phe/ParC mutant expressing porins by microdilution method; format: functional
Method in brief: (§1)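 Mutants were selected on Mueller-Hinton agar containing ciprofloxacin or moxifloxacin, with colonies allowed to grow for up to 96 h. Colonies recovered one concentration step below the MPC were tested for ciprofloxacin MIC (μg/ml) by microdilution.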

Escherichia coli [2] = experiment: Antimicrobial activity against qnrA1 expressing Escherichia coli DH10B expressing porins by microdilution method; format: functional; details: for MIC: Escherichia coli, DH10B
Method in brief: (§2)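 Microdilution MICs (μg/ml) of ciprofloxacin, levofloxacin or moxifloxacin against Enterobacteriaceae strains differing in qnrA1 carriage: qnrA1 cloned in pACYC184 in E. coli DH10B, natural qnrA1 plasmids transferred to E. coli J53, clinical K. pneumoniae, and qnrA1-negative isogenic controls.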

Escherichia coli [3] = experiment: Antimicrobial activity against Escherichia coli DH10B/pACYC184 expressing porins by microdilution method; format: functional; details: for MIC: Escherichia coli, DH10B; method in brief: as §2
Klebsiella pneumoniae [4] = experiment: Antimicrobial activity against qnrA1 expressing Klebsiella pneumoniae UAB1 GyrA/ParC mutant expressing porins by microdilution method; format: functional
Escherichia coli [5] = experiment: Antimicrobial activity against Escherichia coli J53/p1132 negative expressing porins by microdilution method; format: functional; method in brief: as §2
Escherichia coli [6] = experiment: Antimicrobial activity against qnrA1 expressing Escherichia coli J53/pN5 expressing porins by microdilution method; format: functional; details: for MIC: Escherichia coli, J53; method in brief: as §2
Klebsiella pneumoniae [7] = experiment: Antimicrobial activity against Klebsiella pneumoniae C2 GyrA Ser83Phe/ParC mutant expressing porins by microdilution method; format: functional; method in brief: as §1
Klebsiella pneumoniae [8] = experiment: Antimicrobial activity against qnrA1 expressing Klebsiella pneumoniae UAB1 expressing porins by microdilution method; format: functional; details: for MIC: Klebsiella pneumoniae, UAB1
Escherichia coli [9] = experiment: Antimicrobial activity against qnrA1 expressing Escherichia coli J53/pMG252 expressing porins by microdilution method; format: functional; details: for MIC: Escherichia coli, J53; method in brief: as §2
Klebsiella pneumoniae [10] = experiment: Antimicrobial activity against qnrA1 expressing Klebsiella pneumoniae N5 GyrA/ParC mutant expressing porins by microdilution method; format: functional
Escherichia coli [11] = experiment: Antimicrobial activity against Escherichia coli J53 expressing porins by microdilution method; format: functional; method in brief: as §2
Klebsiella pneumoniae [12] = experiment: Antimicrobial activity against qnrA1 expressing Klebsiella pneumoniae1960 GyrA Ser83Phe mutant expressing porins by microdilution method; format: functional; details: for MIC: Klebsiella pneumoniae
Klebsiella pneumoniae [13] = experiment: Antimicrobial activity against qnrA1 expressing Klebsiella pneumoniae 1132 GyrA/ParC mutant expressing porins by microdilution method; format: functional
Escherichia coli [14] = experiment: Antimicrobial activity against Escherichia coli DH10B expressing porins by microdilution method; format: functional; details: for MIC: Escherichia coli, DH10B; method in brief: as §2
Escherichia coli [15] = experiment: Antimicrobial activity against qnrA1 expressing Escherichia coli J53/p1960 expressing porins by microdilution method; format: functional; details: for MIC: Escherichia coli, J53; method in brief: as §2
Klebsiella pneumoniae [16] = experiment: Antimicrobial activity against Klebsiella pneumoniae C2/pMG252 GyrA Ser83Phe mutant expressing porins by microdilution method; format: functional; details: for MIC: Klebsiella pneumoniae, C2
Klebsiella pneumoniae [17] = experiment: Antimicrobial activity against qnrA1 expressing Klebsiella pneumoniae 1132 expressing porins by microdilution method; format: functional; details: for MIC: Klebsiella pneumoniae; method in brief: as §2
Klebsiella pneumoniae [18] = experiment: Antimicrobial activity against qnrA1 expressing Klebsiella pneumoniae N5 expressing porins by microdilution method; format: functional; details: for MIC: Klebsiella pneumoniae, N5; method in brief: as §2
Klebsiella pneumoniae [19] = experiment: Antimicrobial activity against qnrA1 expressing Klebsiella pneumoniae 1960 GyrA Ser83Phe/ParC mutant expressing porins by microdilution method; format: functional; method in brief: as §1
Klebsiella pneumoniae [20] = experiment: Antimicrobial activity against Klebsiella pneumoniae C2 GyrA Ser83Phe mutant lacking porins by microdilution method; details: for MIC: Klebsiella pneumoniae, C2
Escherichia coli [21] = experiment: Antimicrobial activity against qnrA1 expressing Escherichia coli J53/pMG252 GyrA/ParC mutant expressing porins by microdilution method; format: functional
Escherichia coli [22] = experiment: Antimicrobial activity against qnrA1 expressing Escherichia coli J53/p1960 GyrA/ParC mutant expressing porins by microdilution method; format: functional
Escherichia coli [23] = experiment: Antimicrobial activity against qnrA1 expressing Escherichia coli J53/pN5 GyrA/ParC mutant expressing porins by microdilution method; format: functional
Method in brief: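 Broth microdilution MIC, in μg/ml, with ciprofloxacin, levofloxacin or moxifloxacin against the E. coli J53 transconjugant carrying qnrA1.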

Escherichia coli [24] = experiment: Antimicrobial activity against Escherichia coli J53 GyrA/ParC mutant expressing porins by microdilution method; format: functional
Escherichia coli [25] = experiment: Antimicrobial activity against qnrA1 expressing Escherichia coli DH10B GyrA/ParC mutant expressing porins by microdilution method; format: functional
Escherichia coli [26] = experiment: Antimicrobial activity against Escherichia coli J53/p1132 negative GyrA/ParC mutant expressing porins by microdilution method; format: functional

SMILES | MIC (Klebsiella pneumoniae [1]) | MPC (Escherichia coli [2]) | MPC (Escherichia coli [3]) | MIC (Klebsiella pneumoniae [4]) | MPC (Escherichia coli [5]) | MPC (Escherichia coli [6]) | MIC (Klebsiella pneumoniae [7]) | MPC (Klebsiella pneumoniae [8]) | MIC (Klebsiella pneumoniae [8]) | MPC (Escherichia coli [9]) | MIC (Klebsiella pneumoniae [10]) | MPC (Escherichia coli [11]) | MIC (Klebsiella pneumoniae [12]) | MIC (Klebsiella pneumoniae [13]) | MPC (Escherichia coli [14]) | MPC (Escherichia coli [15]) | MIC (Klebsiella pneumoniae [16]) | MPC (Klebsiella pneumoniae [17]) | MIC (Klebsiella pneumoniae [17]) | MPC (Klebsiella pneumoniae [18]) | also measured
O=C(O)c1cn(C2CC2)c2cc(N3CCNCC3)c(F)cc2c1=O [CIPROFLOXACIN] | 64 µg/mL (≈ 193 µM) | 2 µg/mL | 0.015 µg/mL | 16 µg/mL (≈ 48.3 µM) | 0.06 µg/mL | 4 µg/mL | 4 µg/mL (≈ 12.1 µM) | 16 µg/mL | 2 µg/mL (≈ 6.04 µM) | 4 µg/mL | 8 µg/mL (≈ 24.1 µM) | 0.06 µg/mL | 1 µg/mL (≈ 3.02 µM) | 16 µg/mL (≈ 48.3 µM) | 0.015 µg/mL | 4 µg/mL | 2 µg/mL (≈ 6.04 µM) | 32 µg/mL | 4 µg/mL (≈ 12.1 µM) | 4 µg/mL | MPC (Klebsiella pneumoniae [12]): 64 µg/mL; MPC (Klebsiella pneumoniae [16]): 128 µg/mL; MIC (Klebsiella pneumoniae [18]): 0.25 µg/mL (≈ 0.754 µM); MIC (Klebsiella pneumoniae [19]): 32 µg/mL (≈ 96.6 µM); MPC (Klebsiella pneumoniae [20]): 8 µg/mL; MIC (Klebsiella pneumoniae [20]): 0.25 µg/mL (≈ 0.754 µM)
C[C@H]1COc2c(N3CCN(C)CC3)c(F)cc3c(=O)c(C(=O)O)cn1c23.C[C@H]1COc2c(N3CCN(C)CC3)c(F)cc3c(=O)c(C(=O)O)cn1c23.O [LEVOFLOXACIN] | 64 µg/mL | 2 µg/mL | 0.015 µg/mL | 16 µg/mL | 0.06 µg/mL | 4 µg/mL | 8 µg/mL | 16 µg/mL | 2 µg/mL | 4 µg/mL | 8 µg/mL | 0.06 µg/mL | 2 µg/mL | 16 µg/mL | 0.015 µg/mL | 4 µg/mL | 2 µg/mL | 32 µg/mL | 4 µg/mL | 4 µg/mL | MIC (Escherichia coli [2]): 0.125 µg/mL; MIC (Escherichia coli [3]): 4 ng/mL; MIC (Escherichia coli [21]): 2 µg/mL; MIC (Escherichia coli [6]): 0.125 µg/mL; MIC (Escherichia coli [22]): 2 µg/mL; MIC (Escherichia coli [9]): 0.25 µg/mL; MPC (Klebsiella pneumoniae [12]): 64 µg/mL; MIC (Escherichia coli [23]): 4 µg/mL; MIC (Escherichia coli [14]): 4 ng/mL; MIC (Escherichia coli [15]): 0.125 µg/mL; MPC (Klebsiella pneumoniae [16]): 128 µg/mL; MIC (Klebsiella pneumoniae [19]): 64 µg/mL; MPC (Klebsiella pneumoniae [20]): 8 µg/mL; MIC (Klebsiella pneumoniae [20]): 0.25 µg/mL
COc1c(N2C[C@@H]3CCCN[C@@H]3C2)c(F)cc2c(=O)c(C(=O)O)cn(C3CC3)c12 [MOXIFLOXACIN] | 32 µg/mL (≈ 79.7 µM) | 2 µg/mL | 0.06 µg/mL | 32 µg/mL (≈ 79.7 µM) | 0.25 µg/mL | 4 µg/mL | 2 µg/mL (≈ 4.98 µM) | 32 µg/mL | 4 µg/mL (≈ 9.96 µM) | 4 µg/mL | 4 µg/mL (≈ 9.96 µM) | 0.125 µg/mL | 2 µg/mL (≈ 4.98 µM) | 16 µg/mL (≈ 39.9 µM) | 0.06 µg/mL | 4 µg/mL | 1 µg/mL (≈ 2.49 µM) | 32 µg/mL | 8 µg/mL (≈ 19.9 µM) | 16 µg/mL | MIC (Escherichia coli [2]): 0.125 µg/mL (≈ 0.311 µM); MIC (Escherichia coli [3]): 2 ng/mL (≈ 0.00498 µM); MIC (Escherichia coli [5]; Escherichia coli, J53): 0.015 µg/mL (≈ 0.0374 µM); MIC (Escherichia coli [6]): 0.125 µg/mL (≈ 0.311 µM); MIC (Escherichia coli [22]): 4 µg/mL (≈ 9.96 µM); MIC (Escherichia coli [9]): 0.5 µg/mL (≈ 1.25 µM); MIC (Escherichia coli [11]; Escherichia coli, J53): 0.015 µg/mL (≈ 0.0374 µM); MIC (Escherichia coli [14]): 2 ng/mL (≈ 0.00498 µM); MIC (Escherichia coli [15]): 0.125 µg/mL (≈ 0.311 µM); MIC (Escherichia coli [24]): 0.5 µg/mL (≈ 1.25 µM); MIC (Klebsiella pneumoniae [18]): 0.5 µg/mL (≈ 1.25 µM); MIC (Escherichia coli [25]): 0.5 µg/mL (≈ 1.25 µM); MIC (Klebsiella pneumoniae [19]): 16 µg/mL (≈ 39.9 µM); MPC (Klebsiella pneumoniae [20]): 4 µg/mL; MIC (Klebsiella pneumoniae [20]): 0.125 µg/mL (≈ 0.311 µM); MIC (Escherichia coli [26]): 0.25 µg/mL (≈ 0.623 µM)
